Source: ChEMBL document CHEMBL3046951, “Volatile constituents from the leaves of Callicarpa japonica Thunb. and their antibacterial activities” (2004)

Legend:
Format in all cases: functional
[1] = tested on: Vibrio parahaemolyticus; assay: Antimicrobial activity against Vibrio parahaemolyticus ATCC 33844 assessed as growth inhibition rate at 1.2 mg/l after 72 hr by spectrophotometry; conditions: ATCC 33844, 72 h, read-out: GI
Procedure, shortened: (§1)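 Authentic volatiles (>95% purity; 2,4-heptadienal 90%) tested against 18 h subcultures. Growth media: E. coli O157:H7 and S. aureus in tryptic soy broth at 37 °C; L. monocytogenes in tryptic soy broth at 30 °C; V. parahaemolyticus in tryptic soy broth + 3% NaCl at 37 °C; S. typhimurium in nutrient broth at 30 °C. Bioscreen C OD every 24 h for 72 h versus 10% Tween 80 control.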

[2] = tested on: Escherichia coli; assay: Antimicrobial activity against Escherichia coli O157:H7 ATCC 43894 assessed as growth inhibition rate at 1.2 mg/l after 72 hr by spectrophotometry; conditions: O157:H7 ATCC 43894, 72 h, read-out: GI
[3] = tested on: Bacillus cereus; assay: Antimicrobial activity against Bacillus cereus ATCC 11778 assessed as growth inhibition rate at 1.2 mg/l after 72 hr by spectrophotometry; conditions: ATCC 11778, 72 h, read-out: GI
Procedure, shortened: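 Pure volatile compounds (>95% purity; 2,4-heptadienal 90%) identified in the leaf extract were tested against B. cereus ATCC 11778 in nutrient broth at 30 °C. The inoculum was grown 24 h, then subcultured (0.1 mL into 9.9 mL) for 18 h. Optical density was read in a Bioscreen C every 24 h for 72 h against a 10% Tween 80 control.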

[4] = tested on: Listeria monocytogenes; assay: Antimicrobial activity against Listeria monocytogenes ATCC 19111 assessed as growth inhibition rate at 1.2 mg/l after 72 hr by spectrophotometry; conditions: ATCC 19111, 72 h, read-out: GI; procedure, shortened: as §1
[5] = tested on: Staphylococcus aureus; assay: Antimicrobial activity against Staphylococcus aureus ATCC 25923 assessed as growth inhibition rate at 1.2 mg/l after 72 hr by spectrophotometry; conditions: ATCC 25923, 72 h, read-out: GI; procedure, shortened: as §1
[6] = tested on: Salmonella typhimurium; assay: Antimicrobial activity against Salmonella enterica subsp. enterica serovar Typhimurium ATCC 14028 assessed as growth inhibition rate at 1.2 mg/l after 72 hr by spectrophotometry; conditions: ATCC 14028, 72 h, read-out: GI; procedure, shortened: as §1
[7] = tested on: Vibrio parahaemolyticus; assay: Antimicrobial activity against Vibrio parahaemolyticus ATCC 33844 assessed as growth inhibition rate at 11.64 mg/l after 72 hr by spectrophotometry; conditions: ATCC 33844, 72 h, read-out: GI
[8] = tested on: Salmonella typhimurium; assay: Antimicrobial activity against Salmonella enterica subsp. enterica serovar Typhimurium ATCC 14028 assessed as growth inhibition rate at 11.64 mg/l after 72 hr by spectrophotometry; conditions: ATCC 14028, 72 h, read-out: GI
Procedure, shortened: (§2)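 Salmonella Typhimurium ATCC 14028 grown in nutrient broth at 30 °C, precultured 24 h, then subcultured 1:100 for 18 h before testing. Single volatile compounds (>95% pure) were added. OD was read every 24 h over 72 h in a Bioscreen C, with 10% Tween 80 as the comparison control.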

[9] = tested on: Bacillus cereus; assay: Antimicrobial activity against Bacillus cereus ATCC 11778 assessed as growth inhibition rate at 11.64 mg/l after 72 hr by spectrophotometry; conditions: ATCC 11778, 72 h, read-out: GI
Procedure, shortened: (§3)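 Pure volatile compounds (purity >95%; one at 90%) were tested against B. cereus ATCC 11778. The strain was grown at 30 °C in nutrient broth for 24 h, then subcultured for 18 h. Optical density was read in a Bioscreen C every 24 h for 72 h, with 10% Tween 80 as the control.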

[10] = tested on: Staphylococcus aureus; assay: Antimicrobial activity against Staphylococcus aureus ATCC 25923 assessed as growth inhibition rate at 11.64 mg/l after 72 hr by spectrophotometry; conditions: ATCC 25923, 72 h, read-out: GI
[11] = tested on: Listeria monocytogenes; assay: Antimicrobial activity against Listeria monocytogenes ATCC 19111 assessed as growth inhibition rate at 11.64 mg/l after 72 hr by spectrophotometry; conditions: ATCC 19111, 72 h, read-out: GI
Procedure, shortened: (§4)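 L. monocytogenes was grown at 30 °C in tryptic soy broth, subcultured for 18 h, and exposed to pure volatile compounds (>95% purity). Growth was followed by Bioscreen C optical density every 24 h for 72 h against a 10% Tween 80 control.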

[12] = tested on: Escherichia coli; assay: Antimicrobial activity against Escherichia coli O157:H7 ATCC 43894 assessed as growth inhibition rate at 11.64 mg/l after 72 hr by spectrophotometry; conditions: O157:H7 ATCC 43894, 72 h, read-out: GI
[13] = tested on: Vibrio parahaemolyticus; assay: Antimicrobial activity against Vibrio parahaemolyticus ATCC 33844 assessed as growth inhibition rate at 143.24 mg/l after 72 hr by spectrophotometry; conditions: ATCC 33844, 72 h, read-out: GI
[14] = tested on: Escherichia coli; assay: Antimicrobial activity against Escherichia coli O157:H7 ATCC 43894 assessed as growth inhibition rate at 143.24 mg/l after 72 hr by spectrophotometry; conditions: O157:H7 ATCC 43894, 72 h, read-out: GI
[15] = tested on: Bacillus cereus; assay: Antimicrobial activity against Bacillus cereus ATCC 11778 assessed as growth inhibition rate at 143.24 mg/l after 72 hr by spectrophotometry; conditions: ATCC 11778, 72 h, read-out: GI; procedure, shortened: as §3
[16] = tested on: Staphylococcus aureus; assay: Antimicrobial activity against Staphylococcus aureus ATCC 25923 assessed as growth inhibition rate at 143.24 mg/l after 72 hr by spectrophotometry; conditions: ATCC 25923, 72 h, read-out: GI
[17] = tested on: Listeria monocytogenes; assay: Antimicrobial activity against Listeria monocytogenes ATCC 19111 assessed as growth inhibition rate at 143.24 mg/l after 72 hr by spectrophotometry; conditions: ATCC 19111, 72 h, read-out: GI; procedure, shortened: as §4
[18] = tested on: Salmonella typhimurium; assay: Antimicrobial activity against Salmonella enterica subsp. enterica serovar Typhimurium ATCC 14028 assessed as growth inhibition rate at 143.24 mg/l after 72 hr by spectrophotometry; conditions: ATCC 14028, 72 h, read-out: GI; procedure, shortened: as §2

CC=O
inhibition of growth at 1.2 µg/mL [1]: 11.1% | inhibition of growth at 1.2 µg/mL [2]: 5.3% | inhibition of growth at 1.2 µg/mL [3]: 1.2% | inhibition of growth at 1.2 µg/mL [4]: 10% | inhibition of growth at 1.2 µg/mL [5]: 2.8% | inhibition of growth at 1.2 µg/mL [6]: 15.4%

CC1=C[C@@H]2C(=C(C)CC[C@H]2C(C)C)CC1
inhibition of growth at 11.64 µg/mL [7]: 32.5% | inhibition of growth at 11.64 µg/mL [8]: 4.3% | inhibition of growth at 11.64 µg/mL [9]: 20.3% | inhibition of growth at 11.64 µg/mL [10]: 26.3% | inhibition of growth at 11.64 µg/mL [11]: 15.7% | inhibition of growth at 11.64 µg/mL [12]: 9.5%

C=C1CC[C@@H]2[C@H]([C@@H]3[C@H](C)CC[C@@H]13)C2(C)C [(-)-AROMADENDRENE II]
inhibition of growth at 143.24 µg/mL [13]: 45.6% | inhibition of growth at 143.24 µg/mL [14]: 24.2% | inhibition of growth at 143.24 µg/mL [15]: 72.3% | inhibition of growth at 143.24 µg/mL [16]: 61.5% | inhibition of growth at 143.24 µg/mL [17]: 28% | inhibition of growth at 143.24 µg/mL [18]: 36.4%
